Rows were chosen to be rich in hits. Some 1.8% of all compounds tested hit in one or more screens of this group.
PPC-1+TRAIL kill – kills PPC-1 cancer cells in the presence of TRAIL; 0.41% of 220,000 active; PPC-1 cells + TRAIL, ATPLite viability luminescence; cell killing (% activity), % at 4 µM or 5 µM;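 active = cell killing above 50% in the first pass at 4 µM, then a duplicate retest at 5 µM averaging 50% or more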
TRAIL sens C8 – caspase-8 TRAIL sensitization. AID 624354. NB7+C8 cells + TRAIL, ATPlite viability luminescence. 1% of 360,000 active. inhibition (viability loss, TRAIL sensitization), % at 10 µM;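 active = compounds causing at least 50% loss of cell viability in the single-dose screen, relative to plate controls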
STAT3 inh-1 – inhibitors of IL-6 induced STAT3 signaling. U3A cells, IL-6 STAT3-luciferase reporter, luminescence; host cell line lacks STAT1. inhibition, % at 5.5 µM. 0.89% of 190,000 active. AID 862;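 active = inhibition above the mean inhibition across all screened compounds plus 3 SD, cut at about 44% in these data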
STAT1 blocker – STAT1 signaling inhibition; AID 920; inhibition, % at 5.5 µM; 0.35% of 200,000 active; NIH 3T3 STAT1-luciferase reporter, IFN-gamma, luminescence;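 active = inhibition above a set limit, the mean inhibition across all tested compounds plus 3 SD, cut at about 34% in these data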
STAT3 act – increases IL-6 driven STAT3 reporter signal; U3A cells, IL-6 STAT3-luciferase reporter, luminescence; 100% = signal with IL-6 EC80 alone; activation (% of control), % at 5.6 µM; 0.91% of 190,000 active; AID 871;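 active = activation above the screen-wide mean of compound activation plus 3 SD, cut at about 130% in these data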
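Test system: STAT3-luciferase reporter U3A cells; Detection: reporter luminescence signal; Times: 1 h compound pre-exposure, 6 h IL-6 stimulation, 37 °C; Benchmarks: IL-6-only high control; Also added: IL-6 stimulus at 33 ng/mL final.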
STAT3 inh-2 – confirmation of STAT3 signaling inhibitors. shares compounds with STAT3 inh-1. U3A cells, IL-6 STAT3 luciferase reporter, luminescence; cell line lacks STAT1. inhibition, % at 5.7 µM. 45% of 1,200 active. AID 1265;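 active = inhibition above the hit cutoff computed for the primary STAT3 screen, cut at about 44% in these data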
NFkB inh STAT3ct – NF-kappaB inhibition in STAT3 inhibitor counter-screen; shares compounds with STAT3 inh-1; HEK293T NF-kB luciferase reporter, TNF-alpha induced; inhibition, % at 5.7 µM; 36% of 1,200 active; AID 1308;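 active = inhibition above the mean of solvent-only control wells plus 3 SD, cutoff set per campaign, cut at about 13% in these data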
STAT1 inh STAT3c – inhibits STAT1, counter-screen to STAT3 inhibitors; shares compounds with STAT3 inh-1; NIH 3T3 STAT1-luciferase reporter, IFN-gamma induced, luminescence; inhibition, % at 5.7 µM; 27% of 1,200 active; AID 1317;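 active = inhibition above the mean plus 3 SD of solvent-only control wells, limit set per screening run, cut at about 16% in these data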
Hits are given with their value; . = inactive; / = no result shown; ! = not confirmed by another sample.

SMILES	PPC-1+TRAIL kill	TRAIL sens C8	STAT3 inh-1	STAT1 blocker	STAT3 act	STAT3 inh-2	NFkB inh STAT3ct	STAT1 inh STAT3c
COc1cc(/C=N\Nc2nc3ccccc3[nH]2)cc(OC)c1OC	.	.	74	.	.	.	19	.
COC(=O)CSc1ncnc2c1sc1nc3c(cc12)COC(C)(C)C3	.	73.3	44.2	.	.	44.5	17.5	28.4
CCCCOc1ccc(C(=O)Nc2cccc(C)n2)cc1	.	.	48	.	.	.	.	.
Cc1cc(C)c2oc(-c3cccc(N)c3)nc2c1	/	.	/	/	/	/	/	/
Cc1cc(C(=O)Cn2nnc3ccccc3c2=O)c(C)n1Cc1cccs1	.	58	46	.	.	.	.	.
Nc1nc(Cl)cc(N2CCC(c3cc(-c4ccc(Cl)cc4)n[nH]3)CC2)n1	.	.	53	.	.	46	.	21
Cc1cc(C(=O)CSc2nnc(N)s2)c(C)n1Cc1ccco1	.	.	46.3	.	.	.	.	.
CCOc1cc(CN2CCC(N3CCC(C(=O)NC4CC4)CC3)CC2)ccc1O	/	.	/	/	/	/	/	/
COc1ccc(N=c2scc(-c3ccc(OC)cc3)n2CCO)cc1	.	.	51.6	.	.	.	.	.
CC(=O)Nc1ccc(NC(=O)c2cc(S(=O)(=O)N3CCCCC3)ccc2C)cc1	/	.	/	/	/	/	/	/
CCC(CC)c1nnc(NC(=O)Cc2c[nH]c3ccccc23)s1	/	.	/	/	/	/	/	/
N=c1c2c(n(Cc3ccccc3)c3c1CCC3)CCC2	.	.	48.9	.	.	.	.	23.7
Cc1ccc(-n2nc3cc(C)c(N)cc3n2)cc1	.	.	.	.	.	/	/	/
O=C(OCc1ccc(Cl)c(Cl)c1)c1ccccn1	.	.	.	.	.	/	/	/
Cc1ccc(N(C(=O)CCl)C(C(=O)NC2CCCCC2)c2cccnc2)cc1C (stereo not given)	.	/	70.3	.	.	101.5	40.0	40.0
CC1(C)Cc2nc3sc4c(SCC(=O)NCc5ccccc5)ncnc4c3cc2CO1	.	.	.	.	.	/	/	/
COc1ccc(/C=N/Nc2nc3ccccc3[nH]2)cc1OC	.	.	.	.	.	/	/	/
COc1cc(-c2coc3c(C(=O)NCc4ccccc4)cccc23)ccc1O	/	.	/	/	/	/	/	/
Cc1[nH]nc2c1C1(CCN(C(=O)OCc3ccccc3)CC1)C(C#N)=C(N)O2	.	.	49	.	.	.	.	.
O=C(CN1C(=O)C(c2ccc(F)cc2)=NC12CCCC2)Nc1ccc(F)cc1	.	.	58	.	.	54	14	22
COc1ccc(-c2ccc3c(c2)S(=O)(=O)c2cccc(C(=O)NCc4cc(C)oc4C(F)(F)F)c2C3=O)cc1OC	/	.	/	/	/	/	/	/
CSc1nnc(-c2ccccc2)c(-c2ccccc2)n1	.	.	/	/	/	/	/	/
Oc1c(C=Nc2cccnc2)sc2ccccc12	.	.	.	.	.	/	/	/
Cc1ccc(-c2nc3cc(NC(=O)C(C)C)ccc3o2)cc1C	.	.	61	.	.	.	.	.
CCS(=O)(=O)n1nc(-c2ccccc2)cc1N	.	.	.	.	.	/	/	/
SMILES	PPC-1+TRAIL kill	TRAIL sens C8	STAT3 inh-1	STAT1 blocker	STAT3 act	STAT3 inh-2	NFkB inh STAT3ct	STAT1 inh STAT3c
N/C(=N\OC(=O)c1cccc(Cl)c1)c1ccccn1	.	56	74	.	.	.	.	.
C(#Cc1ccccc1)C[N+]1(CC#Cc2ccccc2)CCCCC1	.	.	.	.	.	/	/	/
Cn1cnc([N+](=O)[O-])c1Sc1nc2ccccc2[nH]1	.	.	/	/	/	/	/	/
Cc1sc(NC(=O)c2ccco2)c(C(c2cccnc2)N2CCC(C)CC2)c1C (stereo not given)	.	.	67.7	.	.	67.3	16.3	.
CC(=O)Nc1ccc(NC(=O)/C=C/c2ccc3c(c2)OCO3)cc1	.	.	.	.	.	/	/	/
CCOc1ccc(CCNC(=O)Cc2ccc(NC(=O)C3=C(C)OCCS3)cc2)cc1	/	.	/	/	/	/	/	/
c1ccc(-c2ccccc2-c2nc(-c3cccnc3)no2)cc1	.	.	.	.	.	/	/	/
Fc1ccc(N/N=C/c2ccc(N3CCOCC3)cc2)c(F)c1	.	.	.	.	.	/	/	/
CC1(C(=O)Nc2cnc3ccccc3c2)CCN1Cc1ccccc1Cl (stereo not given)	/	.	/	/	/	/	/	/
O=c1cc(-c2ccccc2)[nH]c2ccc(F)cc12	.	.	.	.	.	/	/	/
CCN(CC)S(=O)(=O)c1ccc(Oc2ccc(S(=O)(=O)N(CC)CC)cc2)cc1	.	.	77.7	.	.	67.5	27.2	25.8
O=C1c2cccnc2C(=O)N1C1CCCCC1	.	.	.	.	.	/	/	/
Cc1ccc(S(=O)(=O)C(C#N)c2nc3ccccc3nc2N2CCN(C)CC2)cc1C (stereo not given)	.	.	50	.	.	.	.	.
COc1ccc(C(=O)C2CCCN(C(=O)c3ccc4nccnc4c3)C2)c(C)c1 (stereo not given)	/	.	/	/	/	/	/	/
COCC1CCN(C(=O)c2ccc3oc(Cc4ccc(Cl)cc4)nc3c2)C1 (stereo not given)	/	.	/	/	/	/	/	/
COc1cccc(-c2c(C(=O)O)cc(O)c3ccc(OC)cc23)c1	/	.	/	/	/	/	/	/
O=c1cccc(-c2cccc3ccccc23)o1	/	.	/	/	/	/	/	/
Cc1ccc(-c2nc3cc(NC(=O)C(C)C)ccc3o2)cc1	.	.	45	.	.	.	.	.
N#Cc1c(-n2ccnc2)cccc1-n1ccnc1	.	.	.	.	.	/	/	/
Cc1ccc2[nH]c3c(NCc4ccco4)ncnc3c2c1	.	.	59.6	.	.	45.2	.	.
Cc1c(C(=O)Nc2ccccc2)csc1-c1ccccc1	.	66.9	55.4	.	.	.	.	.
CCCCn1c(N)c(N(C)C(=O)c2ccccc2Oc2ccccc2)c(=O)[nH]c1=O	/	.	/	/	/	/	/	/
COc1c(C)cc(NC(=O)c2ccc3c(c2)NC(=O)CO3)cc1C	.	.	45.3	.	.	.	.	.
O=C(/C=C\Nc1ccc2c(c1)OCO2)c1ccc(Cl)s1	.	72.8	62.0	.	.	.	.	.
O=C(NCCc1ccccc1)c1ccc2nccnc2c1	/	.	54.5	.	.	.	.	.
SMILES	PPC-1+TRAIL kill	TRAIL sens C8	STAT3 inh-1	STAT1 blocker	STAT3 act	STAT3 inh-2	NFkB inh STAT3ct	STAT1 inh STAT3c
Cc1cnc(NC(=O)C2COc3ccccc3O2)s1 (stereo not given)	.	.	71	.	.	.	.	.
COc1ccc(CNc2cc(C)nc3ncnn23)c(OC)c1	.	.	67.0	.	.	52.1	16.7	17.4
O=C(NCC(=O)N1CCN(c2ccccc2)CC1)c1ccccc1	/	.	/	/	/	/	/	/
COc1ccc(C)cc1-n1nnnc1SCn1nnc2ccccc2c1=O	.	.	53.7	.	.	43.7	.	.
COc1ccc(CN2C(=O)c3ccccc3C2c2nnnn2-c2ccc3c(c2)OCCO3)cc1 (stereo not given)	/	.	/	/	/	/	/	/
CN(Cc1cccs1)C(=O)Cc1csc(-c2ccccc2)n1	.	.	.	.	.	/	/	/
